Results on 6 molecules are retold here after PMC8721254 (Journal of Advanced Research, 2021).

Each structure is given as a SMILES string.

For data set [1], the system named is BSMCs. The data set is described as follows: Intracellular H2S release. It is filed as cell-based. Conditions: WSP-1-preloaded BSMCs, 40 min. The essentials: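 Bronchial smooth muscle cells were grown at 37 °C in 5% CO2 with 1% pen/strep and seeded at 30 × 10^3 cells/well. Cells were loaded with the H2S-sensitive dye WSP-1, then exposed to test compound, vehicle, or diallyl disulfide as reference donor. Fluorescence was recorded spectrofluorometrically for 40 min and expressed as fluorescence index, mean ± SEM.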

Data set [2] can be described thus: Chemical stability in saline phosphate buffer. It is filed as physicochemical. Particulars: phosphate buffered saline (PBS), pH 7.4. The essentials:
(§1)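 Test compound was taken from a 10 mM DMSO stock and diluted into PBS pH 7.4 or pepsin-free SGF pH 1.2 (0.5% DMSO final), in triplicate. Samples were incubated at 37 ± 0.5 °C for 24 h with sampling at intervals. Parent compound, glucocorticoid, H2S-donor moiety and succinate metabolite were quantified by C18 RP-HPLC (CH3CN/water 0.1% TFA gradient; UV 234/250/300 nm) against calibration standards. Results are % remaining, mean ± SD, n = 3.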

Data set [3] is described as follows: Enzymatic stability in human serum. It is filed as in vitro ADME. The essentials:
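Sterile-filtered human serum was spiked with test compound from a 10 mM DMSO stock (1% DMSO), in triplicate, at 37 °C. Aliquots taken at intervals up to 24 h were deproteinized with an equal volume of CH3CN containing 0.1% TFA. Samples were vortexed, sonicated 3 min, centrifuged 5 min at 2500 g, filtered, and analysed by C18 RP-HPLC against calibration standards. Half-life is reported as mean ± SD, n = 3.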

Data set [4] is described as follows: Chemical stability in simulated gastric fluid. Conditions: simulated gastric fluid (SGF) without pepsin, pH 1.2. The format is physicochemical. The method in brief:
as §1

In the next data set the test system is RBL-2H3 cells. As to the kind of experiment: β-hexosaminidase. The format is cell-based, rat. Conditions: DNP-HSA-induced degranulation of RBL-2H3. The essentials:
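Rat basophilic leukaemia RBL-2H3 cells were seeded at 72 × 10^3 cells/well and sensitized overnight with anti-DNP-HSA IgE, then moved to DMEM containing 1 mg/mL BSA. Test compound, vehicle (0.1% DMSO) or cromolyn was preincubated 5 min at 37 °C, and degranulation was triggered with DNP (10 ng/mL). After 1 h, supernatant β-hexosaminidase was read at 405 nm with p-nitrophenyl-N-acetyl-β-D-glucosaminide substrate. Values are relative to DNP-HSA as 100%, analysed by one-way ANOVA/Bonferroni.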

Data set [5] concerns OVA-induced allergic lung inflammation. The data set is described as follows: OVA-induced allergic lung inflammation and remodeling. The format is in vivo, Balb/c mice. Conditions: mice, oral, equimolar doses equivalent to 5.5 mg/kg prednisone (compound 7 9.1 mg/kg); for number of peribronchiolar eosinophils / number of peribronchiolar mast cells: vs allergic mice; for peribronchiolar collagen density / peribronchiolar smooth muscle (α-actin): vs vehicle-treated allergic mice. The method in brief: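 Male Balb/c mice, 4–5 weeks old (n = 5/group), sensitized with subcutaneous OVA on alum on days 1 and 11 plus intranasal OVA on day 11. Intranasal OVA challenges followed on two consecutive days weekly for six weeks; controls got saline. Oral dosing in 0.5% carboxymethyl cellulose (1 mL/kg) was given 30 min before each challenge, then daily for 4 weeks until euthanasia. Formalin-fixed lungs were scored for α-actin (immunohistochemistry) and collagen (Masson's trichrome); one-way ANOVA with Tukey test.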

The test system of data set [6] is BSMCs. As to the kind of experiment: Membrane hyperpolarizing effects on BSMCs. Particulars: reference NS1619 10 µM. It is filed as cell-based.

For the molecule `C=CCSSCC=C` [DADS, diallyl disulfide, reference compound], the “Intracellular H2S release, fluorescence index (FI)” value in the data set with BSMCs [1] (100 µM, vs vehicle) is recorded as “significant FI increase”.

Regarding `C[C@@H]1C[C@H]2[C@@H]3CCC4=CC(=O)C=C[C@]4(C)[C@@]3(F)[C@@H](O)C[C@]2(C)[C@@]1(O)C(=O)COC(=O)CCC(=O)Oc1ccc(-c2cc(=S)ss2)cc1` [Compound 6, 2-((8S,9R,10S,11S,13S,14S,16R,17R)-9-fluoro-11,17-dihydroxy-10,13,16-trimethyl-3-oxo-6,7,8,9,10,11,12,13,14,15,16,17-dodecahydro-3H-cyclopenta[a]phenanthren-17-yl)-2-oxoethyl (4-(3-thioxo-3H-1,2-dithiol-5-yl)phenyl) succinate], the fraction remaining at 24 h, 50 µM is 99 ± 2% in data set [2] and 99 ± 1% in data set [4]. Besides, the “Intracellular H2S release, fluorescence index (FI)” value in the data set on BSMCs [1] (100 and 300 µM) is on record as “did not cause any significant increase in fluorescence”. The molecule also displayed a half-life at 100 µM in data set [3] of 10 ± 1 min.

Take `C[C@]12C=CC(=O)C=C1CC[C@@H]1[C@@H]2C(=O)C[C@@]2(C)[C@H]1CC[C@]2(O)C(=O)CO` [Compound 2, prednisone, reference compound]: the “inhibition of mast cell degranulation (β-hexosaminidase release)” value (“inhibition of mast cell degranulation” for short) in the data set on RBL-2H3 cells (100 and 300 µM) is “totally inactive”. In data set [5], the “number of peribronchiolar eosinophils” value is on record as “significantly reduced”, the “number of peribronchiolar mast cells” value is “significantly reduced”, the peribronchiolar collagen density entry is reported as “efficient in reducing” and the “peribronchiolar smooth muscle (α-actin)” value is on record as “efficient in reducing”.

As for `C[C@]12C=CC(=O)C=C1CC[C@@H]1[C@@H]2C(=O)C[C@@]2(C)[C@H]1CC[C@]2(O)C(=O)COC(=O)CCC(=O)Oc1ccc(C(N)=S)cc1` [Compound 7, 4-carbamothioylphenyl (2-((8S,9S,10R,13S,14S,17R)-17-hydroxy-10,13-dimethyl-3,11-dioxo-6,7,8,9,10,11,12,13,14,15,16,17-dodecahydro-3H-cyclopenta[a]phenanthren-17-yl)-2-oxoethyl) succinate], the fraction remaining at 24 h, 50 µM in data set [2] was found to be 97 ± 1%. In the data set with BSMCs [6] (100 µM), the “hyperpolarizing effect compared to NS1619 10 µM” value was “about 240%”. Further, in the data set with BSMCs [6] (300 µM), the “hyperpolarizing effect compared to NS1619 10 µM” value was “about 309%”. For the same molecule, the “inhibition of mast cell degranulation” value in the data set on RBL-2H3 cells (100 and 300 µM) is “significant inhibitory effect on mast cell degranulation”. In the data set on BSMCs [1] (100 and 300 µM), the “Intracellular H2S release, fluorescence index (FI)” value is on record as “significant increase in the intracellular level of H2S”. In addition, in data set [3], the half-life at 100 µM stood at 15 ± 2 min. Also, in data set [5], the “number of peribronchiolar eosinophils” value is on record as “significantly reduced”, the “number of peribronchiolar mast cells” value was “significantly reduced”, the peribronchiolar collagen density entry is “significantly more efficient than the parent prednisone” and the “peribronchiolar smooth muscle (α-actin)” value is listed as “significantly more efficient than the parent prednisone”. For the same molecule, the amount remaining at 24 h, 50 µM in data set [4] was 99 ± 1%.

Consider `NC(=S)c1ccc(O)cc1` [TBZ, 4-hydroxy-thiobenzamide, reference compound], for which the figures for the “hyperpolarizing effect compared to NS1619 10 µM” value with BSMCs [6] (100 µM) and with BSMCs [6] (300 µM) were 38% and 43%, respectively. In addition, in the data set on RBL-2H3 cells (300 µM), the “inhibition of mast cell degranulation” value is recorded as “significant inhibition of RBL-2H3 degranulation”. Besides, the “Intracellular H2S release, fluorescence index (FI)” value in the data set on BSMCs [1] (100 µM, vs vehicle) is “slight increase of FI”; in the data set with BSMCs [1] (300 µM) it was “massive increase in FI”.

As to `C[C@]12C=CC(=O)C=C1CC[C@@H]1[C@@H]2C(=O)C[C@@]2(C)[C@H]1CC[C@]2(O)C(=O)COC(=O)CCC(=O)Oc1ccc(-c2cc(=S)ss2)cc1` [Compound 8, 2-((8S,9S,10R,13S,14S,17R)-17-hydroxy-10,13-dimethyl-3,11-dioxo-6,7,8,9,10,11,12,13,14,15,16,17-dodecahydro-3H-cyclopenta[a]phenanthren-17-yl)-2-oxoethyl (4-(3-thioxo-3H-1,2-dithiol-5-yl)phenyl) succinate], the results for the fraction remaining at 24 h, 50 µM in data set [2] and in data set [4] were 99 ± 2% and 99 ± 1%, respectively. Moreover, the “Intracellular H2S release, fluorescence index (FI)” value in the data set on BSMCs [1] (100 and 300 µM) is reported as “did not cause any significant increase in fluorescence”. Moreover, the half-life at 100 µM in data set [3] came out at 9 ± 2 min.
